Measurements: paper PMC12574688 (European journal of medicinal chemistry, 2025)
Read-outs that look alike come from different tables or passages of the source. One block for each molecule: values may come before it.

Tests used:
[1] = target: BRK (Homo sapiens, UniProt Q13882); experiment: BRK biochemical inhibitory assay; settings: for inhibition at 2 µM: read-out: % BRK Inhibition
Procedure, shortened: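 Human BRK kinase pre-incubated with test compound for 10 min, then substrate and ATP mix added. Kinase reaction run 1 h. ADP-Glo reagent added for 40 min, then kinase detection reagent for 45 min. Luminescence read. Single-point screens run at 2 μM and at 0.2 μM test compound, given as % BRK inhibition.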

[2] = tested on: MDA.MB.231 cell line; experiment: MTT cytotoxicity / cell viability assay; type: cell-based
[3] = tested on: MDA.MB.231 cells; experiment: Colony formation assay; type: cell-based; settings: varying concentrations
[4] = tested on: BT-20 cells; experiment: Colony formation assay; type: cell-based; settings: varying concentrations
[5] = tested on: HCC1806 cells; experiment: Colony formation assay; type: cell-based; settings: single concentration of 10 μM
[6] = tested on: AKT phosphorylation in BT-20 cells; experiment: Western blot of AKT phosphorylation; type: cell-based; settings: vs control, preliminary western blot (Figure S3)

Sequence of BRK (Q13882 whole entry): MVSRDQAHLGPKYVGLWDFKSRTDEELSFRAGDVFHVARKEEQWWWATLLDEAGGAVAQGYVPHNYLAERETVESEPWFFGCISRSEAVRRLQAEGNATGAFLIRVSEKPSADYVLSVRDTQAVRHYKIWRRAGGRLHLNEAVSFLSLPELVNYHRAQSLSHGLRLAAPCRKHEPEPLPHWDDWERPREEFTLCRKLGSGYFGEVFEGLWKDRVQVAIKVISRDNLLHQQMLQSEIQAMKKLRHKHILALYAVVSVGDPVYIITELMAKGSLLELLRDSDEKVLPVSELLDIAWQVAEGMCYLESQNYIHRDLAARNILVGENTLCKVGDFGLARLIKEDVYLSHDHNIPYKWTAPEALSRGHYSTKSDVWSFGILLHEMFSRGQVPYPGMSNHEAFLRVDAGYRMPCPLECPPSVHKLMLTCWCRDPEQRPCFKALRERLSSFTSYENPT

SMILES: Oc1cccc(Nc2ccnc3[nH]c4ccccc4c23)c1 [Compound 4f, tilfrinib]
Biochemical assay % Inhibition 0.2 μM ([1]; 0.2 μM, ADP-Glo (Table 3)): 86%
Biochemical assay % Inhibition 2 μM ([1]; 2 μM, ADP-Glo (Table 3)): 100%
IC50 ([1]; read-out: BRK IC50, enzymatic inhibition): 25 nM
IC50 ([1]; read-out: Biochemical assay IC50, ADP-Glo (Table 3)): 25.7 ± 5.05 nM
% BRK Inhibition ([1]; single point, 2 μM, ADP-Glo, pyrimido-indole derivatives (Table 1)): 100.0 ± 7.8%
Cellular assay MDA.MB.231 % Inhibition 10 μM ([2]; MTT, 10 μM, 72h treatment): 31.40%
cytotoxicity in viability studies ([2]; viability studies, in words): minimal cytotoxicity
colony formation [3]: reduce the colony formation
colony formation [4]: reduce the colony formation
colony formation [5]: reduce the colony formation
AKT phosphorylation [6]: increase in AKT phosphorylation

inhibition at 2 µM [1]: 29.6 ± 22.9%
SMILES: Oc1cccc(-c2cncc(Cl)n2)c1 [Compound 26, 3-(6-chloropyrazin-2-yl)phenol]

inhibition at 2 µM [1]: 76.1 ± 7.3%
SMILES: Oc1cccc(Nc2ncnc3cc(Br)ccc23)c1 [Compound 35, 3-((7-bromoquinazolin-4-yl)amino)phenol]

inhibition at 2 µM [1]: 48.9 ± 8.9%
SMILES: Oc1cccc(-c2cnc3ccccc3n2)c1 [Compound 32, 3-(quinoxalin-2-yl)phenol]
